MrgX1 allo act: human MrgX1 positive allosteric modulation, primary screen; Q96LB2; MrgX1-HEK293, Fluo-4 calcium flux, FDSS; hits give high values; B-score at 10 µM; 310,000 compounds, 0.63% hits; AID 588675;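 active = plate-corrected calcium response at least 3 library SD above typical, normal starting fluorescence, not activating the receptor alone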;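 note: compound read alongside a low EC10 to EC30 dose of BAM8-22 agonist; peak minus trough fluorescence over baseline measured at the second addition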
Target sequence (Q96LB2 whole entry, looked up): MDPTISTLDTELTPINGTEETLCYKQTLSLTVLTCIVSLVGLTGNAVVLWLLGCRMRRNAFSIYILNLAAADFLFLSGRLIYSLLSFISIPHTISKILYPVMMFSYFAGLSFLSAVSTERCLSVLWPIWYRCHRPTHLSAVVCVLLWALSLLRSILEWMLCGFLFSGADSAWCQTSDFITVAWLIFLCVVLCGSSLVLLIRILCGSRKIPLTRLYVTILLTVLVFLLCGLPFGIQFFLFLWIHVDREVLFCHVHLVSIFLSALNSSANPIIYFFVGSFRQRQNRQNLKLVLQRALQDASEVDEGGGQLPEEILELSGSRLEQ
RGS4 block: inhibitors of human RGS4 | B-score at 10 µM | AID 463165 | 310,000 compounds, 0.45% hits | HEK293 M3R/RGS4 inducible, Fluo-4 calcium flux; hits give high values; triggered by carbachol at its EC20;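 active = B-score, a plate-corrected calcium signal, over three deviations above library mean, with baseline fluorescence within five deviations of library mean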;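 note: RGS4 expression induced by doxycycline in cells with stable M3 receptor; B-score is computed from the integrated fluorescence ratio over baseline after carbachol; higher B-score means a larger calcium signal and so more RGS4 inhibition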
Target sequence (P49798 whole entry, looked up): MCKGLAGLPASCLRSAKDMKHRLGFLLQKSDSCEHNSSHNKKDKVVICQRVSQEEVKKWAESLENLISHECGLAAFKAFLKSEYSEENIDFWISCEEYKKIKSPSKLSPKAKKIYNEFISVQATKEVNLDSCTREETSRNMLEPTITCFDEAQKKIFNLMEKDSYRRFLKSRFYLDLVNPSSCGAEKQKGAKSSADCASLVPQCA
RGS4 pot: potentiators or activators of RGS4; HEK293 M3R/inducible RGS4, carbachol calcium flux Fluo4; hits give low values; B-score at 10 µM; 310,000 compounds, 0.92% hits; AID 463111;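 active = B-score of the integrated calcium signal more than 4 SD below the library mean, with starting fluorescence not abnormally high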;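 note: negative B-score means reduced calcium response which marks RGS4 activation or potentiation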
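Also added: carbachol at ECmax as muscarinic agonist stimulus; Assay system: HEK293 cells with stable M3R and inducible RGS4; Timing: overnight RGS4 induction, 30 min dye load 37 °C, 20 min compound RT; Measured by: Fluo4-AM (2 µM) calcium-flux fluorescence, kinetic read.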
MrgX1 agonist: activates human MrgX1 receptor signaling; MrgX1-HEK293 cells, Fluo-4 calcium fluorescence, agonist mode; hits give high values; B-score at 10 µM; 310,000 compounds, 0.44% hits;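 active = calcium response B-score plate-corrected fluorescence ratio at least 3 library SD, with starting fluorescence B-score inside 5 SD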
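Assay system: MrgX1-expressing HEK293 cells / Amount: fifteen thousand cells per well / Doses: test compound in the initial addition of three / Timing: cells plated overnight, dye loaded 0.5 h 37 °C, 0.5 h room temperature / Technique: kinetic calcium dye fluorescence, Fluo-4 NW / Control set: positive and negative controls per plate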
MrgX1 antag: human MrgX1 receptor antagonism, primary screen; Q96LB2; MRGX1-HEK293 calcium flux, Fluo-4, BAM8-22 antagonism; hits give low values; B-score at 10 µM; 310,000 compounds, 1.3% hits; AID 588676;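 active = calcium-response B-score plate-corrected more than 3 library SD below zero, starting fluorescence within 5 deviations, no agonist response on first addition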;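 note: peak minus trough fluorescence over baseline after final BAM8-22 challenge near maximal dose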
The depositor's hits bear a star; i = inactive; x = no result shown. Compounds with a hit are over-represented: about 3.5% of the library has one in this group of screens.

SMILES	MrgX1 allo act	RGS4 block	RGS4 pot	MrgX1 agonist	MrgX1 antag
C/C(=N/NC(=O)c1ccncc1)C1=C(O)CC(C)(C)CC1=O	i	i	i	i	-4.7*
CN(C)S(=O)(=O)N1CCC(Oc2cccc(C(=O)NCCC3=CCCCC3)c2)CC1	i	i	i	i	-4.5*
NS(=O)(=O)c1ccc(CCNC(=O)NC23CC4CC(CC(C4)C2)C3)cc1	i	i	i	i	i
CCCOc1ccc(C(=O)NCc2ccco2)cc1	i	i	i	i	i
CC1=C(C)/C(=N\OS(=O)(=O)c2ccccc2)C=CC1=O	i	i	i	33*	i
Cc1ccc(C(NC(=O)N2CCCCC2)=C(Cl)Cl)cc1F	i	i	i	i	i
O=c1cc(CO)occ1OCc1cccc(F)c1	i	i	i	i	i
Cc1ccc(S(=O)(=O)CCC(=O)NCCc2ccc(Cl)cc2)cc1	i	i	i	i	i
COc1cc(/C=C2\CCC(C3CCCC3)C2=O)cc(OC)c1OC (configuration not stated)	i	i	i	i	i
Cn1c(CNC(=O)CNS(=O)(=O)c2ccc(Cl)cc2)cc(=O)n(C)c1=O	i	i	i	i	i
COc1ccc(N2CCN(C(CNC(=O)C(=O)NCCCn3ccnc3)c3ccco3)CC2)cc1 (configuration not stated)	i	i	i	i	-4.9*
O=C1NN(c2cccc(Br)c2)C(=O)/C1=C/c1cccs1	i	i	i	30*	i
O=C1CCCN1CCCNc1ncnc2c1[nH]c1ccc(Cl)cc12	i	i	i	37*	i
CCCCCCNC(=O)c1ccc(Br)o1	i	i	i	i	i
O=C(Nc1cccc(C(F)(F)F)c1)c1n[nH]c(Cn2cncn2)n1	i	i	i	i	i
COc1ccc(CN(C(=S)Nc2ccccc2)C2CC(=O)N(c3ccccc3)C2=O)cc1 (configuration not stated)	i	i	i	i	i
O=C(Nc1cccnc1)c1ccc2nc(-c3ccccc3)c(-c3ccccc3)nc2c1	i	i	-9.8*	i	i
CCn1c2ccccc2c2cc(N=C3SC(CC(=O)Nc4ccccc4)C(=O)N3C)ccc21 (configuration not stated)	i	i	i	i	i
CCCC(=O)N/C(N)=N/c1nc(C)c2cc(C)ccc2n1	i	i	i	i	i
CC1OC(O[C@H]2CC[C@]3(C)C4C=C[C@]56OC[C@@]7(CC[C@@H](C)[C@H](C)C75)[C@H](O)C[C@@]6(C)[C@]4(C)CC[C@H]3C2(C)C)C(OC2OC(CO)C(O)C(O)C2OC2OCC(O)C(O)C2O)C(O)C1O (some centres not stated)	x	i	-7.5*	x	x
O=C(O)c1ccc(N/N=C/C2=C(N3CCOCC3)C(=C\c3ccccc3)/CC2)cc1	i	i	i	34*	i
O=C(CCN1CCN2CCCC2C1)N1c2ccccc2Sc2ccc(Cl)cc21 (configuration not stated)	i	i	i	i	i
CCOC(=O)C1(Cc2ccccc2C)CCCN(C(=O)c2ccc3nccnc3c2)C1 (configuration not stated)	i	i	-7.1*	i	i
Cc1nc2sccn2c(=O)c1S(=O)(=O)NCCc1ccc(Cl)cc1	i	i	i	i	i
C[C@H](NC(=O)c1nc[nH]c1C(=O)NCCCCCNC(=O)OC(C)(C)C)C(=O)OCc1ccccc1	7.8*	i	-7.8*	i	i
SMILES	MrgX1 allo act	RGS4 block	RGS4 pot	MrgX1 agonist	MrgX1 antag
COc1ccccc1OCCOc1ccc(/C=C2\C(=N)N3N=C(S(C)(=O)=O)SC3=NC2=O)cc1	i	i	i	i	i
COc1ccc(Cc2nc3ccc(S(=O)(=O)N4CCOCC4)cc3[nH]2)cc1	i	i	i	i	i
O=C(O)c1cccc(-c2ccc(/C=c3/sc4nc5ccccc5n4c3=O)o2)c1	i	i	i	i	-12*
COc1ccccc1-c1c(C)oc2c(CN3CCCC(C)C3)c(O)ccc2c1=O (configuration not stated)	x	i	i	x	x
CCC1=NN(C(=O)c2ccc(Br)cc2)C(O)(c2ccccc2)C1 (configuration not stated)	i	i	i	30*	i
Cn1c(Sc2ccccc2Cl)c(C=O)c2ccccc21	i	i	-8.5*	i	i
Cc1ccc(OCC(=O)NNC(=S)NC(=O)c2ccc(Br)o2)c(C)c1	10*	i	-11*	i	i
NNC(=O)c1ccc(Oc2cc(Cl)cc(Cl)c2)o1	i	i	i	i	i
COC(=O)C1=NN(C(=O)c2cccc(Br)c2)C(O)(c2ccc(Cl)cc2)C1 (configuration not stated)	i	i	i	36*	i
CCOC(=O)c1cc2c(=O)n3ccccc3nc2n(Cc2ccco2)c1=NC(=O)c1ccccc1OCC	i	i	i	i	i
Oc1nc(Nc2cccc(Cl)c2)sc1/C=C1\C=Nc2ccccc21	i	i	i	i	i
Cc1ccnc(NC(=O)CCC2CCCCC2)c1	i	i	i	i	i
Cc1[nH]c(C)c(C(=O)/C=C/c2ccc([N+](=O)[O-])cc2)c1C	i	i	i	i	i
N#CC1(C#N)[C@@H](C(=O)C23CC4CC(CC(C4)C2)C3)C12CCOCC2	i	i	i	i	-6.6*
CCCCOc1ccc(C(=O)NCC(=O)NC(C)CCc2ccccc2)cc1 (configuration not stated)	i	i	i	i	i
O=C(Nc1ccc(N2CCOCC2)c(Cl)c1)c1cc2ccccc2o1	i	i	-7.6*	i	i
O=C1CCC([N+](=O)[O-])C(c2cc3c(cc2Cl)OCO3)N1 (configuration not stated)	i	i	i	i	-4.5*
CC(Oc1ccc(Cl)cc1Cl)C(=O)Nc1ccc(S(=O)(=O)Nc2cnc3ccccc3n2)cc1 (configuration not stated)	i	i	i	i	i
Cc1cc(C)[n+](-c2ccc(C(C)C)cc2)c2[nH]c(=O)[nH]c(=O)c12	i	i	-9*	i	i
COc1cc(/C=N/NC(=O)NC23CC4CC(CC(C4)C2)C3)ccc1OCC(N)=O	i	i	-8.1*	i	i
S=C(Nc1ccccc1)Nc1ccc(Cl)cc1Cl	i	i	i	i	i
CCc1nn2c(=O)cc(COc3ccc(/C=C4\C(=N)N5N=C(C)SC5=NC4=O)cc3)nc2s1	9.4*	i	i	i	-4.5*
CCC(CC)C1C(C#N)=C(N)Oc2cc(C)oc(=O)c21 (configuration not stated)	i	i	i	i	i
O=C(COC(=O)CCc1ccc(S(=O)(=O)N2CCOCC2)cc1)NCc1ccccc1Cl	i	i	i	i	i
Cc1cccc(C)c1NC(=S)Nc1ccc(Cl)c(Cl)c1	i	i	i	32*	i
CC(C)Sc1nc(N2CCCC2)c2c(c1C#N)CC(C)(C)OC2	i	i	-7.2*	i	i
O=C1Cc2ccccc2Sc2cc(OCCCN3CCCCC3)ccc21	i	i	i	i	i
CC(C)N1C(=O)S/C(=C/c2ccc(Sc3nc4ccccc4[nH]3)o2)C1=O	i	i	i	i	-7*
CCCC1=NN2C(=N)/C(=C\c3ccc(OCCOc4ccc(NC(C)=O)cc4)c(OC)c3)C(=O)N=C2S1	15*	i	i	i	i
COc1ccccc1C(=O)Nc1c(C(=O)N(CCN(C)C)Cc2ccco2)oc2ccccc12	i	i	i	i	i

Source: PubChem BioAssay (Johns Hopkins Ion Channel Center)
